Here are results for two compounds from PMC2646117 (Cell host & microbe, 2008).

The subject of one series is PbΔfabI. Briefly: Ex vivo drug susceptibility assay, P. berghei asexual blood stages. The conditions noted are these: Plasmodium berghei. The format is cell-based.
The next series deals with PbfabI^Rec. Briefly: Ex vivo drug susceptibility assay, P. berghei asexual blood stages. The series is classed as cell-based. The conditions noted are these: Plasmodium berghei. In short, it runs like this:
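Ex vivo growth of P. berghei asexual blood-stage parasites exposed to the test compound was measured by [³H]-hypoxanthine assay. IC50 was calculated by linear regression. Each compound was tested in duplicate on at least two separate occasions.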

Another series has as its system ANKA. Briefly: Ex vivo drug susceptibility assay, P. berghei asexual blood stages. The format is cell-based. The conditions noted are these: Plasmodium berghei.
A further series deals with P. falciparum 3D7. The series is classed as cell-based. The conditions noted are these: Plasmodium falciparum, 3D7, read-out: mean IC50.
The next series deals with P. falciparum Dd2. The series is classed as cell-based. The conditions noted are these: Plasmodium falciparum, DD2, read-out: mean IC50.
Series [1] relates to P. berghei (KBG-173 line). The format is in vivo. The conditions noted are these: for parasitemia on day 6 post-infection: three days twice-daily divided dose.
The test system of the next series is PffabI(A217V)^Dd2. Briefly: Drug susceptibility assay, transgenic line. The format is cell-based, P. falciparum. The conditions noted are these: Plasmodium falciparum.
The subject of a further series is PffabI(WT)^Dd2. The series is described as follows: Drug susceptibility assay, transgenic line. The conditions noted are these: Plasmodium falciparum. The series is classed as cell-based, P. falciparum.
Another series relates to Dd2^attB. Briefly: Drug susceptibility assay, parental line. The conditions noted are these: Plasmodium falciparum. The format is cell-based, P. falciparum.
A further series relates to PffabI(A217V)^3D7. Briefly: Drug susceptibility assay, transgenic line. The series is classed as cell-based, P. falciparum. The conditions noted are these: Plasmodium falciparum.
The next series deals with PffabI(WT)^3D7. The series is described as follows: Drug susceptibility assay, transgenic line. The format is cell-based, P. falciparum. The conditions noted are these: Plasmodium falciparum.
The subject of the next series is 3D7^attB. The series is described as follows: Drug susceptibility assay, parental line. The series is classed as cell-based, P. falciparum. The conditions noted are these: Plasmodium falciparum.
A further series has as its system PfΔfabI^1. Briefly: Drug susceptibility assay, pffabI knockout clone. The format is cell-based, P. falciparum. The conditions noted are these: Plasmodium falciparum, read-out: IC50 (mean ± SEM).
The next series deals with PfΔfabI^2. The series is described as follows: Drug susceptibility assay, pffabI knockout clone. The format is cell-based, P. falciparum. The conditions noted are these: Plasmodium falciparum, read-out: IC50 (mean ± SEM).
A further series deals with P. berghei. The conditions noted are these: SC, 3 mg/kg/day, four days; ref Surolia and Surolia, 2001; cited from earlier work.
A further series relates to recombinant PfFabI A217V. The conditions noted are these: recombinant PfFabI A217V versus wild type; ref Kapoor et al., 2004; cited from earlier work.

SMILES strings stand for the structures. Read-outs that look alike come from different tables or passages of the source.

`CCN(CC)CCCC(C)Nc1ccnc2cc(Cl)ccc12` (centres unmarked) [chloroquine]: the IC50 was found to be 11 ± 0.1 nM with PbΔfabI, 13 ± 0.6 nM in the series on PbfabI^Rec and 10.4 ± 0.3 nM with ANKA.
Regarding `Oc1cc(Cl)ccc1Oc1ccc(Cl)cc1Cl` [triclosan, 5-chloro-2-(2,4-dichlorophenoxy)phenol], the IC50 in the series with P. falciparum 3D7 was 1800 nM; in the series with P. falciparum Dd2 it was […]; with PffabI(A217V)^Dd2 (DD2, read-out: IC50 (mean±SEM)) it was […]; with PffabI(WT)^Dd2 (DD2, read-out: IC50 (mean±SEM)), […]; with Dd2^attB (DD2, read-out: IC50 (mean±SEM)), […]; with PffabI(A217V)^3D7 (3D7, read-out: IC50 (mean±SEM)), […]. Moreover, the IC50 is […] in the series on PffabI(WT)^3D7 (3D7, read-out: IC50 (mean±SEM)); […] in the series on 3D7^attB (3D7, read-out: IC50 (mean±SEM)); 2200 ± 200 nM with PfΔfabI^1; 2400 ± 300 nM in the series on PfΔfabI^2; 1400 ± 100 nM in the series on PbΔfabI (read-out: IC50 (means±SEM)); 1500 ± 200 nM in the series on PbfabI^Rec (read-out: IC50 (means±SEM)). For the same compound, the half-maximal inhibitory concentration (IC50) in the series on ANKA (read-out: IC50 (means±SEM)) was […]. The “parasitemia at doses above 128 mg/kg/day” value in series [1] (PO or SC, doses higher than 128 mg/kg/day) is “failed to further suppress the parasitemias”. The survival times result in series [1] (PO, 64 mg/kg/day) is recorded as “slight extension in survival times”. Besides, the “survival rate at day 31” value in [1] (PO, 128 mg/kg/day) came out at 30%; in series [1] (PO, 256 mg/kg/day), 30%. Moreover, the “parasitemia on day 6 post-infection” value in series [1] (PO, 128 mg/kg/day, placebo control 61%) is given as 27%; in [1] (SC, 128 mg/kg/day, placebo control 57%) it was 13%. In series [1] (PO, 512 mg/kg/day), the “mortality / overall survival (toxicity)” value was “some early mortality and decreased overall survival rates”. Besides, the survival in [1] (SC route, 16 to 512 mg/kg/day) is on record as no more than 50%. Besides, the IC90 stood at […] in the series with PffabI(A217V)^Dd2 (DD2, read-out: IC90 (mean±SEM)); […] with PffabI(WT)^Dd2 (DD2, read-out: IC90 (mean±SEM)); […] in the series on Dd2^attB (DD2, read-out: IC90 (mean±SEM)); […] in the series with PffabI(A217V)^3D7 (3D7, read-out: IC90 (mean±SEM)); […] in the series on PffabI(WT)^3D7 (3D7, read-out: IC90 (mean±SEM)); 4800 ± 600 nM in the series on 3D7^attB (3D7, read-out: IC90 (mean±SEM)). Further, the “suppression of P. berghei parasitemia” value with P. berghei is 75%. Moreover, in the series with recombinant PfFabI A217V, the “decrease in binding affinity conferred by A217V mutation” value is on record as […].

The IC50 is the concentration at which inhibition is half-maximal. What is called IC90 is the concentration at which the effect reaches the 90% level.
